Results: ChEMBL document CHEMBL1142636 (2000)

Assays:
[1] = test system: MOLT-4; assay: Growth inhibition of human MOLT4 cells; type: functional
[2] = Growth inhibition of human RPMI8266 cells; type: functional
[3] = test system: IGROV-1; assay: Growth inhibition of human IGROV1 cells; type: functional
[4] = test system: HCT-116; assay: Growth inhibition of human HCT116 cells; type: functional
[5] = test system: LOX IMVI; assay: Growth inhibition of human LOX IMVI cells; type: functional
[6] = Growth inhibition of human OVACR4 cells; type: functional
[7] = Growth inhibition of human DMS144 cells; type: functional
[8] = Growth inhibition of human OVACR8 cells; type: functional
[9] = test system: SNB-19; assay: Growth inhibition of human SNB19 cells; type: functional
Summary of the method: (§1)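 Tested at the NCI in its human disease-oriented in vitro screen of 60 tumour cell lines, following the Monks et al. methods. Activity is expressed as GI50, given as log molar values.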

[10] = test system: HCC 2998; assay: Growth inhibition of human HCC2998 cells; type: functional
[11] = test system: NCI-H322M; assay: Growth inhibition of human NCI-H322M cells; type: functional
[12] = Growth inhibition of human LXFL529 cells; type: functional; conditions: LXFL 529
[13] = test system: SW-620; assay: Growth inhibition of human SW620 cells; type: functional; summary of the method: as §1
[14] = test system: DMS-273; assay: Growth inhibition of human DMS273 cells; type: functional
[15] = test system: M14; assay: Growth inhibition of human M14 cells; type: functional
[16] = test system: SF-268; assay: Growth inhibition of human SF268 cells; type: functional; summary of the method: as §1
[17] = test system: SK-MEL-28; assay: Growth inhibition of human SK-MEL-28 cells; type: functional; summary of the method: as §1
[18] = test system: TK-10; assay: Growth inhibition of human TK10 cells; type: functional; summary of the method: as §1
[19] = test system: CCRF-CEM; assay: Growth inhibition of human CCRF-CEM cells; type: functional
[20] = test system: NCI-H460; assay: Growth inhibition of human NCI-H460 cells; type: functional
[21] = test system: SF-539; assay: Growth inhibition of human SF539 cells; type: functional; summary of the method: as §1
[22] = test system: U-251; assay: Growth inhibition of human U251 cells; type: functional; summary of the method: as §1
[23] = Growth inhibition of human OVACR5 cells; type: functional
[24] = test system: 786-0; assay: Growth inhibition of human 786-0 cells; type: functional
[25] = test system: HCT-15; assay: Growth inhibition of human HCT15 cells; type: functional
[26] = test system: UACC-62; assay: Growth inhibition of human UACC62 cells; type: functional; summary of the method: as §1
[27] = test system: KM-20L2; assay: Growth inhibition of human KM20L2 cells; type: functional
[28] = test system: SK-OV-3; assay: Growth inhibition of human SK-OV-3 cells; type: functional; summary of the method: as §1
[29] = test system: SK-MEL-5; assay: Growth inhibition of human SK-MEL-5 cells; type: functional; summary of the method: as §1
[30] = test system: Malme-3M; assay: Growth inhibition of human MALME-3M cells; type: functional
[31] = test system: UO-31; assay: Growth inhibition of human UO31 cells; type: functional; summary of the method: as §1
[32] = test system: M19-MEL; assay: Growth inhibition of human M19-MEL cells; type: functional
[33] = test system: HOP-92; assay: Growth inhibition of human HOP92 cells; type: functional
[34] = test system: SK-MEL-2; assay: Growth inhibition of human SK-MEL-2 cells; type: functional; summary of the method: as §1
[35] = test system: COLO 205; assay: Growth inhibition of human COLO205 cells; type: functional
[36] = test system: ACHN; assay: Growth inhibition of human ACHN cells; type: functional
[37] = test system: DLD-1; assay: Growth inhibition of human DLD1 cells; type: functional
[38] = test system: NCI-H226; assay: Growth inhibition of human NCI-H226 cells; type: functional
[39] = test system: SR; assay: Growth inhibition of human SR cells; type: functional; summary of the method: as §1
[40] = test system: SNB-75; assay: Growth inhibition of human SNB75 cells; type: functional; summary of the method: as §1
[41] = test system: K562; assay: Growth inhibition of human K562 cells; type: functional
[42] = Growth inhibition of human HL60(TB) cells; type: functional, HL-60(TB); conditions: HL-60
[43] = Growth inhibition of human […] cells; type: functional
[44] = test system: NCI-H522; assay: Growth inhibition of human NCI-H522 cells; type: functional
[45] = test system: XF498; assay: Growth inhibition of human XF498 cells; type: functional; summary of the method: as §1
[46] = test system: A549; assay: Growth inhibition of human A549 cells; type: functional
[47] = test system: RXF 393; assay: Growth inhibition of human […] cells; type: functional
[48] = test system: KM12; assay: Growth inhibition of human KM12 cells; type: functional
[49] = test system: SN12C; assay: Growth inhibition of human SN12C cells; type: functional; summary of the method: as §1
[50] = test system: HOP-62; assay: Growth inhibition of human HOP62 cells; type: functional
[51] = test system: HT-29; assay: Growth inhibition of human HT29 cells; type: functional

With `COc1ccc2c([nH]c3cc(O)c(C)cc32)c1CC=C(C)C` the GI50 [1] was 4.9 µM, the GI50 [2] was 8.32 µM and the GI50 [3] was 2.29 µM. For the same compound, the GI50 [4] was 12 µM, the GI50 [5] was 4.37 µM and the GI50 [6] was 22.4 µM. The GI50 [7] was 20.9 µM, the GI50 [8] was 4.47 µM and the GI50 [9] was 25.1 µM. For the same compound, the GI50 [10] was 5.5 µM, the GI50 [11] was 10.7 µM and the GI50 [12] was 8.71 µM. For the same compound, the GI50 [13] was 6.76 µM, the GI50 [14] was 8.51 µM and the GI50 [15] was 1.62 µM. For the same compound, the GI50 [16] was 9.55 µM, the GI50 [17] was 25.1 µM and the GI50 [18] was 5.01 µM. For the same compound, the GI50 [19] was 5.37 µM, the GI50 [20] was 5.62 µM and the GI50 [21] was 7.94 µM. The GI50 [22] was 5.89 µM, the GI50 [23] was 25.1 µM and the GI50 [24] was 4.37 µM. For the same compound, the GI50 [25] was 5.13 µM, the GI50 [26] was 9.12 µM and the GI50 [27] was 16.2 µM. The GI50 [28] was 25.1 µM, the GI50 [29] was 8.13 µM and the GI50 [30] was 17.4 µM. It also gave a GI50 [31] of 14.5 µM, a GI50 [32] of 12.3 µM and a GI50 [33] of 7.94 µM. It also gave a GI50 [34] of 25.1 µM, a GI50 [35] of 25.1 µM and a GI50 [36] of 9.33 µM. The GI50 [37] was 9.12 µM, the GI50 [38] was 25.1 µM and the GI50 [39] was 7.24 µM. It also gave a GI50 [40] of 11.5 µM, a GI50 [41] of 5.75 µM and a GI50 [42] of 7.94 µM. It also gave a GI50 [43] of 5.37 µM, a GI50 [44] of 5.89 µM and a GI50 [45] of 25.1 µM. The GI50 [46] was 8.51 µM.
Work on `Cc1cc2c(cc1O)[nH]c1cc3c(cc12)C=CC(C)(C)O3` yielded a GI50 [1] of 0.00324 µM, a GI50 [2] of 9.12 µM and a GI50 [3] of 22.9 µM. It also gave a GI50 [47] of 4.9 µM, a GI50 [4] of 12.9 µM and a GI50 [5] of 3.98 µM. For the same compound, the GI50 [6] was 10.5 µM, the GI50 [7] was 10.7 µM and the GI50 [8] was 4.57 µM. For the same compound, the GI50 [9] was 25.1 µM, the GI50 [10] was 6.76 µM and the GI50 [11] was 13.2 µM. For the same compound, the GI50 [12] was 9.33 µM, the GI50 [13] was 7.59 µM and the GI50 [14] was 5.01 µM. For the same compound, the GI50 [15] was 6.03 µM, the GI50 [16] was 6.76 µM and the GI50 [17] was 14.5 µM. For the same compound, the GI50 [18] was 25.1 µM, the GI50 [19] was 20 µM and the GI50 [48] was 5.25 µM. For the same compound, the GI50 [20] was 5.37 µM, the GI50 [21] was 4.07 µM and the GI50 [22] was 6.03 µM. For the same compound, the GI50 [23] was 17.8 µM, the GI50 [25] was 8.71 µM and the GI50 [26] was 6.76 µM. It also gave a GI50 [27] of 9.33 µM, a GI50 [28] of 25.1 µM and a GI50 [29] of 17.4 µM. The GI50 [30] was 10 µM, the GI50 [31] was 11.5 µM and the GI50 [49] was 6.31 µM. For the same compound, the GI50 [32] was 19.5 µM, the GI50 [33] was 9.77 µM and the GI50 [34] was 25.1 µM. It also gave a GI50 [50] of 7.94 µM, a GI50 [35] of 25.1 µM and a GI50 [36] of 9.33 µM. For the same compound, the GI50 [37] was 12.9 µM, the GI50 [38] was 19.1 µM and the GI50 [39] was 6.46 µM. It also gave a GI50 [40] of 11.2 µM, a GI50 [41] of 25.1 µM and a GI50 [51] of 11.7 µM. The GI50 [42] was 6.92 µM, the GI50 [43] was 7.24 µM and the GI50 [44] was 8.32 µM. It also gave a GI50 [45] of 25.1 µM and a GI50 [46] of 6.46 µM.
For `CC(C)=CCCC1(C)C=Cc2c(ccc3c2[nH]c2cc(O)c(C)cc23)O1` (stereo unspecified), the GI50 [1] was 4.17 µM, the GI50 [2] was 6.61 µM and the GI50 [47] was 5.25 µM. For the same compound, the GI50 [4] was 8.71 µM, the GI50 [5] was 4.57 µM and the GI50 [6] was 7.94 µM. The GI50 [7] was 7.08 µM, the GI50 [8] was 3.8 µM and the GI50 [9] was 25.1 µM. It also gave a GI50 [10] of 4.68 µM, a GI50 [11] of 6.61 µM and a GI50 [12] of 5.13 µM. It also gave a GI50 [13] of 4.68 µM, a GI50 [14] of 5.01 µM and a GI50 [15] of 3.89 µM. The GI50 [16] was 5.01 µM, the GI50 [18] was 16.6 µM and the GI50 [19] was 5.01 µM. The GI50 [48] was 4.79 µM, the GI50 [20] was 4.68 µM and the GI50 [21] was 4.57 µM. For the same compound, the GI50 [22] was 4.57 µM, the GI50 [23] was 19.5 µM and the GI50 [24] was 4.27 µM. The GI50 [25] was 5.01 µM, the GI50 [26] was 9.33 µM and the GI50 [27] was 5.25 µM. The GI50 [29] was 4.9 µM, the GI50 [30] was 5.25 µM and the GI50 [49] was 4.68 µM. For the same compound, the GI50 [32] was 6.92 µM, the GI50 [33] was 4.27 µM and the GI50 [34] was 6.46 µM. For the same compound, the GI50 [50] was 4.79 µM, the GI50 [36] was 6.76 µM and the GI50 [37] was 8.91 µM. The GI50 [38] was 7.08 µM, the GI50 [39] was 5.5 µM and the GI50 [40] was 12.9 µM. The GI50 [41] was 5.62 µM, the GI50 [51] was 4.9 µM and the GI50 [42] was 9.55 µM. For the same compound, the GI50 [43] was 4.79 µM, the GI50 [44] was 3.89 µM and the GI50 [46] was 6.61 µM.
